Activity calls are given as the source filed them. The rule behind the calls is not given here.

The target in assay [1] is T1, Signal transducer and activator of transcription 3 (Homo sapiens, UniProt P40763). The assay is described as follows: Inhibition of STAT3 (unknown origin) expressed in Oncostatin M induced human HeLa cells at 50 uM incubated for 1 hr by luciferase reporter gene assay. Format: cell-based. On the technique in general: A reporter such as luciferase makes a cellular process visible.

In assay [2] the target is T2, Signal transducer and activator of transcription 1-alpha/beta (Homo sapiens) (UniProt P42224).
T2 sequence (whole entry): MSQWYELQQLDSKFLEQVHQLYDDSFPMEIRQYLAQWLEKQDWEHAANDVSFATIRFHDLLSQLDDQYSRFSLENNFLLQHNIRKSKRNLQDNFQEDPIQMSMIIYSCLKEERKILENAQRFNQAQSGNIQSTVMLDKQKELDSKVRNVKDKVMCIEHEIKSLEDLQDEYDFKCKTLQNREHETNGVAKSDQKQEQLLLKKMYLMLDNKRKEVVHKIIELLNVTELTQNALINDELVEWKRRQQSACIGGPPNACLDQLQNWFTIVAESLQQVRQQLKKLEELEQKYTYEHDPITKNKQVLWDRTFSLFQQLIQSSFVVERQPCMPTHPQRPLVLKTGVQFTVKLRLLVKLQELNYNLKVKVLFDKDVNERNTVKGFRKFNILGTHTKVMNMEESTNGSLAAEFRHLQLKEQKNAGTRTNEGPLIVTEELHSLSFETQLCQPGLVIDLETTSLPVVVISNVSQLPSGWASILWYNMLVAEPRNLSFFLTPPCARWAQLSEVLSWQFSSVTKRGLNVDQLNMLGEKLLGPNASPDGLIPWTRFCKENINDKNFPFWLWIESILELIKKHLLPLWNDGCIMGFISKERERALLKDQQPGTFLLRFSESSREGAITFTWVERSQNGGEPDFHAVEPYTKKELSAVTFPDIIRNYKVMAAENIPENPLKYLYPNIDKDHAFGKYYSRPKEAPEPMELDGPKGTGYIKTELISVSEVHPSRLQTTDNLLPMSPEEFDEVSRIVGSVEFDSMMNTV
The assay is described as follows: Inhibition of STAT1 (unknown origin) expressed in IFN-gamma induced human HeLa cells at 50 uM incubated for 1 hr by luciferase reporter gene assay. Format: cell-based.

In assay [3] the target is T1, Signal transducer and activator of transcription 3. The assay is described as follows: Displacement of fluorescent peptide 5-FAM-G(pTyr)LPQTV-CONH2 from GST-tagged full-length human STAT3 preincubated for 60 mins followed by fluorescent peptide addition measured after 30 mins by fluorescence polarization assay. The method in brief:
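Full-length GST-STAT3 (100 nM) preincubated 60 min at room temperature with compound at various concentrations or vehicle, in 50 mM NaCl, 10 mM Hepes pH 7.5, 1 mM EDTA, 0.01% Triton X-100, 2 mM DTT. Labelled peptide then added to 10 nM final, 30 min room temperature. FP read with excitation 480, emission 535 (P and S pol).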
(Polarisation of emitted light reports the rotation of a fluorescent probe.)

T1 sequence (P40763 whole entry): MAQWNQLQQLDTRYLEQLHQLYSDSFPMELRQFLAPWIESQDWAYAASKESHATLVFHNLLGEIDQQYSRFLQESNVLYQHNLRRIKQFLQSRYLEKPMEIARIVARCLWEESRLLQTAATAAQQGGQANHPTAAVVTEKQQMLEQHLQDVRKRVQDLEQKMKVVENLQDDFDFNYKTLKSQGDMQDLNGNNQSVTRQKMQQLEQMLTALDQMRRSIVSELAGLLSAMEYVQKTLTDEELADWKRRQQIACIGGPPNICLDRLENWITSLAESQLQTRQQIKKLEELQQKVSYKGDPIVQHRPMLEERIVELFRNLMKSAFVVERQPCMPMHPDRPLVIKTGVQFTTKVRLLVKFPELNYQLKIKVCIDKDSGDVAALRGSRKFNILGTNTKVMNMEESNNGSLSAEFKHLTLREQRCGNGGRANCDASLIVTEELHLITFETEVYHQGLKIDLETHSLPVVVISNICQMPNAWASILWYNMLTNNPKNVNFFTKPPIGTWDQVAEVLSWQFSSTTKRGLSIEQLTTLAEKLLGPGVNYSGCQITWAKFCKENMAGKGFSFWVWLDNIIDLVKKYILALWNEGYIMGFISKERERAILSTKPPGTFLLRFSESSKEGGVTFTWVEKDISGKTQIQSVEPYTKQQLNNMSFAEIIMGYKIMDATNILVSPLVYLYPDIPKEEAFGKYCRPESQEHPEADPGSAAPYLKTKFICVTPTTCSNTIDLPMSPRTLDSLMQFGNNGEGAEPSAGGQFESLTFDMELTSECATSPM

As usually defined, the inhibition is the relative decrease from the control value, in per cent. `COC(=O)c1cccc(COc2c(Cl)cc(CNc3nn[nH]n3)cc2OC)c1`: the inhibition was found to be 49.2% in assay [1] and 0% in assay [2].

For the compound `COc1cc(CNc2nn[nH]n2)cc([N+](=O)[O-])c1OCc1ccc([N+](=O)[O-])cc1`, the inhibition came out at 36% in assay [1] and 6.4% in assay [2].

For the compound `COc1cc(CC(C(=O)O)c2nn[nH]n2)cc(Cl)c1OCc1ccc(C)cc1` (centres undefined), the figures for the inhibition in assay [1] and in assay [2] were 40.2% and 12.9%, respectively.

On to `COc1cc(CNc2nn[nH]n2)cc(Cl)c1OCc1cccc([N+](=O)[O-])c1`, for which the outcome in assay [3] was Active. The inhibition in assay [1] was determined as 40.1%; in assay [2] it was 9.2%.

In the case of `COc1cc(CNc2nn[nH]n2)ccc1OCc1ccc(C)cc1`, the results for the inhibition in assay [1] and in assay [2] were 43% and 0%, respectively.

As for `CCOc1cc(CNc2nn[nH]n2)cc(Cl)c1OCc1ccc([N+](=O)[O-])cc1`, the inhibition in assay [1] was 20.4%; in assay [2], 34.8%.

Take `COc1cc(CNc2nn[nH]n2)cc(Cl)c1OCc1cccc(C(N)=O)c1`: the inhibition was found to be 15.9% in assay [1] and 15% in assay [2].

As for `COc1cc(CNc2nn[nH]n2)cc(Cl)c1OCc1cccc(COc2ccccc2)c1`, the inhibition in assay [1] is 0.7%; in assay [2] it was 0%.

As for `C=CCN1C(=O)C(CC(=O)Nc2ccc(C(=O)O)cc2)S/C1=N/c1cccc(Cl)c1` (centres undefined), the inhibition result in assay [1] is “Active”.

For the compound `CCCCCCOc1cc(COc2c(Cl)cc(CNc3nn[nH]n3)cc2OC)ccc1[N+](=O)[O-]`, the inhibition in assay [1] is 60.1%; in assay [2], 59.3%.

In the case of `COc1cc(CNc2nn[nH]n2)cc(Cl)c1OCc1ccc(C(C)(C)C)cc1`, the inhibition was 11.9% in assay [1] and 0% in assay [2].

`CCCCCCCCCOc1cc(COc2c(Cl)cc(CNc3nn[nH]n3)cc2OC)ccc1[N+](=O)[O-]`: the inhibition was determined as 82.7% in assay [1] and 72.9% in assay [2].

As for `CC(C)COC(=O)CN1C(=O)S/C(=C\c2ccc(C(=O)O)cc2)C1=O`, the inhibition result in assay [1] is “Active”.

Regarding `CCOc1cc(CNc2nn[nH]n2)cc(I)c1OCc1ccc([N+](=O)[O-])cc1`, the inhibition is 32.4% in assay [1] and 15.1% in assay [2].

For `COc1cc(CC(c2nn[nH]n2)c2nn[nH]n2)cc(Cl)c1OCc1ccc(C)cc1`, the inhibition stood at 38.6% in assay [1] and 17.7% in assay [2].

On to `COc1cc(CNc2nn[nH]n2)cc(Cl)c1OCc1ccc(-c2csc(C)n2)cc1`, for which the inhibition in assay [1] and in assay [2] was 0% in each case.

With `COc1cc(CNc2nn[nH]n2)cc(Cl)c1OCc1ccc([N+](=O)[O-])cc1[N+](=O)[O-]`, in assay [1], the inhibition came out at 40.1%.

`CC1CCc2c(sc3ncn(Cc4ccc(C(=O)O)cc4)c(=O)c23)C1` (centres undefined): the inhibition entry in assay [1] is “Active”.

Turning to `COc1cc(CNc2nn[nH]n2)cc(Cl)c1OCc1ccccc1[N+](=O)[O-]`, the inhibition in assay [1] stood at 31%; in assay [2], 1.1%.

In the case of `COc1cc(CNc2nn[nH]n2)cc(Cl)c1OCc1ccc(OC2CCOCC2)cc1`, the inhibition is 4.1% in assay [1] and 0% in assay [2].

On to `COc1cc(CNc2nn[nH]n2)cc(Br)c1OCc1ccc(C)cc1`, for which the values for the inhibition in assay [1] and in assay [2] were 58.8% and 11.8%, respectively.

Consider `COc1ccc([N+](=O)[O-])cc1COc1c(Cl)cc(CNc2nn[nH]n2)cc1OC`, for which the inhibition in assay [1] is 20.4%; in assay [2], 0%.

For the compound `COc1cc(CNc2nn[nH]n2)cc(Cl)c1OCc1ccc(Cl)cc1`, the values for the inhibition in assay [1] and in assay [2] were 37.6% and 4.4%, respectively.

Turning to `COc1cc(CO)cc(Cl)c1OCc1ccc([N+](=O)[O-])cc1`, the inhibition came to 66.4% in assay [1] and 43.6% in assay [2].

With `CCCOc1cc(COc2c(Cl)cc(CNc3nn[nH]n3)cc2OC)ccc1[N+](=O)[O-]`, the inhibition in assay [1] was 38.3%; in assay [2] it was 2.8%.

Consider `COc1cc(CNc2nn[nH]n2)ccc1OCc1c(Cl)cccc1Cl`, for which the inhibition entry in assay [1] was “Active”.

As for `COc1c(OCc2ccc([N+](=O)[O-])cc2)c(Cl)cc(CNc2nn[nH]n2)c1[N+](=O)[O-]`, the values for the inhibition in assay [1] and in assay [2] were 19.6% and 16.5%, respectively.

With `COc1cc(CNc2nn[nH]n2)cc(Cl)c1OCc1ccc(F)cc1`, the inhibition amounted to 50.7% in assay [1] and 1.2% in assay [2].

As to `Clc1cc(CNc2nn[nH]n2)cc(OCCCc2ccccc2)c1OCc1ccccc1`, the inhibition in assay [1] is 26.9%; in assay [2], 11.1%.

As for `COC(=O)c1ccc(COc2c(Cl)cc(CNc3nn[nH]n3)cc2OC)cc1`, the inhibition in assay [1] came out at 51.5%; in assay [2], 0%.

For `COc1cc(CC(C(=O)O)C(=O)O)cc(Cl)c1OCc1ccc(C)cc1`, the inhibition in assay [1] amounted to 14.8%; in assay [2], 24.5%.

As to `O=C(O)c1ccc(NC(=O)C2CC(=O)N(CCc3ccccc3)/C(=N/c3ccccc3)S2)cc1` (centres undefined), the inhibition result in assay [1] was “Active”.

For `COc1cc(CN(CC(=O)O)Cc2cc(Cl)c(OCc3ccc(C)cc3)c(OC)c2)cc(Cl)c1OCc1ccc(C)cc1`, the inhibition amounted to 54.7% in assay [1] and 46% in assay [2].

Regarding `COc1cc(CNc2nn[nH]n2)cc(Br)c1OCc1ccc([N+](=O)[O-])cc1`, the figures for the inhibition in assay [1] and in assay [2] were 48% and 0%, respectively.

Turning to `COc1cc(CNc2nn[nH]n2)cc(I)c1OCc1ccc(C)cc1`, the results for the inhibition in assay [1] and in assay [2] were 62.7% and 16.5%, respectively.

For the compound `Oc1cc(CNc2nn[nH]n2)cc(Cl)c1OCc1ccccc1`, the results for the inhibition in assay [1] and in assay [2] were 30.8% and 20.4%, respectively.

Consider `COc1cc(CNc2nn[nH]n2)cc(Cl)c1OCc1ccc(OC(F)(F)F)cc1`, for which the inhibition came out at 51.1% in assay [1] and 11.7% in assay [2].

Regarding `COc1cc(CNc2nn[nH]n2)cc(Cl)c1OCc1ccc(C(=O)O)cc1`, the inhibition is 41.1% in assay [1] and 12.9% in assay [2].

For `COc1cc(CNc2nn[nH]n2)cc(OC)c1OCc1ccc([N+](=O)[O-])cc1`, the inhibition in assay [1] came to 45.1%; in assay [2], 19.2%.

`COc1cc(CNc2nn[nH]n2)cc(I)c1OCc1ccc([N+](=O)[O-])cc1`: the inhibition worked out at 52.1% in assay [1] and 0% in assay [2].

For `COc1cc(CNc2nn[nH]n2)cc(Cl)c1OCc1cccc(-c2ccccc2)c1`, the inhibition in assay [1] is 8.2%; in assay [2], 0%.

As for `COc1cc(CNc2nn[nH]n2)cc(Cl)c1OCc1cccc(C(=O)O)c1`, the inhibition stood at 36.9% in assay [1] and 10% in assay [2].

In the case of `COc1cc(CNc2nn[nH]n2)cc(Cl)c1OCc1ccc(C#N)cc1`, the inhibition in assay [1] came out at 37.4%; in assay [2], 13.2%.

In the case of `COc1cc(CNc2nn[nH]n2)cc(Cl)c1OCc1ccc(-c2nccs2)cc1`, the inhibition in assay [1] and in assay [2] was 0% each time.

As for `COC(=O)Cc1c(C)c2ccc(OCc3nn[nH]n3)cc2oc1=O`, the inhibition entry in assay [1] was “Active”.

`COc1cc(CNc2nn[nH]n2)cc(Cl)c1OCc1ccc(C(F)(F)F)cc1`: the inhibition in assay [1] turned out to be 48.5%; in assay [2], 11.5%.

In the case of `COc1cc(CNc2nn[nH]n2)cc(Cl)c1OCc1ccc(C(N)=O)cc1`, the results for the inhibition in assay [1] and in assay [2] were 25.7% and 9.5%, respectively.

Take `CCc1cc2c(cc1COc1c(Cl)cc(CNc3nn[nH]n3)cc1OC)C(C)(C)CCC2(C)C`: the inhibition in assay [1] amounted to 77%; in assay [2] it was 72.7%.

In the case of `COc1cc(CCc2nn[nH]n2)cc(Cl)c1OCc1ccc(C)cc1`, the inhibition in assay [1] came out at 32.8%; in assay [2], 0%.

Take `COc1cc(CNc2nn[nH]n2)cc(Cl)c1OCc1ccc(-n2nc(C)cc2C)cc1`: the inhibition was determined as 2.6% in assay [1] and 13.9% in assay [2].

Consider `COc1cc(CNc2nn[nH]n2)cc(Cl)c1OCc1ccc(SC)cc1`, for which the values for the inhibition in assay [1] and in assay [2] were 0% and 9.7%, respectively.

Turning to `O=[N+]([O-])c1ccc(COc2c(O)cc(CNc3nn[nH]n3)cc2Cl)cc1`, the values for the inhibition in assay [1] and in assay [2] were 25.3% and 0.6%, respectively.

As to `COc1cc(CN2C(=O)c3ccccc3C2=O)cc(Cl)c1OCc1ccc([N+](=O)[O-])cc1`, the inhibition amounted to 95.9% in assay [1] and 44.5% in assay [2].

Turning to `COc1cc(CNc2nn[nH]n2)cc(Cl)c1OC(C)c1ccccc1` (centres undefined), the inhibition in assay [1] and in assay [2] was 0% throughout.

With `C[C@@H]1CC(=O)c2c(ccc3c2C(=O)c2cccc(O)c2C3=O)C1`, the inhibition in assay [1] worked out at 71%; in assay [2] it was 13.1%.

Source of the values: ChEMBL document CHEMBL3627693, “Novel aminotetrazole derivatives as selective STAT3 non-peptide inhibitors” (Eur J Med Chem, 2015).
